# PubChem BioAssay
# Active and inactive are the calls of the source.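 The calls were made as follows, unless noted: active = viability loss from added drug above about 55%, and viability with drug at most 40%, in both replicates (limit read from the data, passing the limit was not always enough); inconclusive = both conditions met in only one replicate; inactive = neither replicate meets both conditions.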
# Experiments:
# [1] = HUVEC growth inhibition – cell-based, human, primary screen (AID 575;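 active = viability at or below 30% in both replicate assays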;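 also: 100% = median of untreated cell wells with 0.1% DMSO on each plate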); conditions: HUVEC proliferation, CellTiter-Glo luminescence, 72 h; at 10 µM; stronger effect = lower value
# Procedure, shortened: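 System – primary HUVEC, no more than 12 passages · Medium – Low-serum (2% FBS) EBM, supplemented · Times – 72 h exposure, 37 °C, 5% CO2, 30 min RT equilibration · Measured by – luminescent ATP assay · Read-out – % viability relative to median vehicle-well signal on each plate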
# [2] = growth inhibitors of H69AR lung tumor, primary screen, human, duplicate replicates (AID 580;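 active = viability at or under a set limit in both replicates, limit being median viability minus 3 SD, cut at about 48% in these data, passing the limit was not always enough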;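 also: 100% = mean luminescence of untreated wells and 0% = no signal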); conditions: H69AR lung tumor cells viability, ATP luminescence, 72 h; at 10 µM; stronger effect = lower value
# [3] = reversal of MRP1-mediated doxorubicin resistance, pilot screen, H69AR cells, doxorubicin co-treatment (AID 601); conditions: CellTiter-Glo, 72 h, at 10 µM; for differential viability (reversal): stronger effect = higher value
# [4] = 384-well plate pilot, post-Golgi transport modulator project, inhibition of yeast transport mutant growth (AID 636; in the data active = inhibition above about 31%); conditions: absorbance 615 nm, about 18 h, stronger effect = higher value
# [5] = growth suppression of yeast trafficking mutant, preliminary HTS, modulators of trafficking downstream of Golgi apparatus project, 1536-format plate, OD 615 nm (AID 637; in the data active = inhibition above about 30%); conditions: yeast transport mutant growth, absorbance 615 nm, 18 h; stronger effect = higher value
# [6] = H69AR cells + 2 uM doxorubicin, measured here: viability with 2 uM doxorubicin, stronger effect = lower value
# [7] = H69AR cells, compound alone cytotoxicity
SMILES,viability [1],viability [2],differential viability (reversal) ([3]; H69AR cells + 2 uM doxorubicin),"viability [3, 6] [%]","viability [3, 7] [%]",inhibition [4],inhibition [5]
CCOC(=O)C1CCCN(C(=O)c2cccs2)C1 (stereo not given),96.7% (inactive),98.3% (inactive),15.4% (inactive),82.9,98.3,-6.18% (inactive),0.48% (inactive)
CCCC(=O)Nc1ccc(NC(=O)c2cccs2)cn1,95.9% (inactive),87.8% (inactive),5.45% (inactive),82.3,87.8,-2.99% (inactive),-2.86% (inactive)
Cn1c(=O)[nH]c(=O)c2c1nc(NC1CCCCC1)n2CC(=O)NC1CCCCC1,99.5% (inactive),94.7% (inactive),14.6% (inactive),80.1,94.7,-7.6% (inactive),5.87% (inactive)
CC(C)CN1C(=O)c2ccc(C(=O)Nc3nccs3)cc2C1=O,90.8% (inactive),104% (inactive),21.4% (inactive),82.6,104,0.39% (inactive),0.63% (inactive)
CC(=O)Nc1ccc(N2CCN(Cc3ccccc3F)CC2)cc1,88.8% (inactive),92.5% (inactive),8.67% (inactive),83.8,92.5,-0.91% (inactive),1.11% (inactive)
CCOc1ccccc1-n1c(SCC(=O)NC(C)CC)nnc1-c1ccoc1C (stereo not given),82.5% (inactive),88.7% (inactive),9.12% (inactive),79.6,88.7,-6% (inactive),-1.75% (inactive)
Cc1ccc(-c2[nH]nc3c2C(c2ccoc2)C(C#N)=C(N)O3)cc1C (stereo not given),90.2% (inactive),86.7% (inactive),0.74% (inactive),86,86.7,-1.45% (inactive),-1.27% (inactive)
COc1ccc(S(=O)(=O)Nc2ccc3c(c2)OCO3)cc1Cl,12.9% (active),87.3% (inactive),5.36% (inactive),82,87.3,-6.67% (inactive),12.1% (inactive)
CCOC(=O)CSc1nnc(CNC(=O)c2ccc(OC)c(OC)c2)n1C,107% (inactive),95.7% (inactive),-2.17% (inactive),97.8,95.7,-1.82% (inactive),-2.54% (inactive)
CCOc1ccccc1NC(=O)CCSc1nc2n[nH]c(C)c2c(=N)n1-c1ccccc1Cl,39.2% (inactive),16.9% (active),0.49% (inactive),16.4,16.9,-3.03% (inactive),-3.5% (inactive)
COc1ccc(-c2nnc(-c3ccc(N)cc3)o2)cc1,95.9% (inactive),88.3% (inactive),-2.75% (inactive),91.1,88.3,-4.13% (inactive),3.81% (inactive)
O=C(c1ccc(-c2ccccc2)cc1)N1CCC(C(=O)N2CCCC2)CC1,97.3% (inactive),104% (inactive),12.4% (inactive),91.4,104,-6.67% (inactive),5.71% (inactive)
O=C(Oc1ccccc1)c1cccc(COC(=O)c2cnccn2)c1,84.9% (inactive),103% (inactive),14.2% (inactive),88.4,103,-6.13% (inactive),4.13% (inactive)
CCCOc1ccc(S(=O)(=O)NCCCN2CCOCC2)c2ccccc12,83.2% (inactive),90% (inactive),7.43% (inactive),82.6,90,-6.13% (inactive),4.6% (inactive)
O=C(Nc1ncnc2sc3c(c12)CCCCC3)c1ccco1,91.5% (inactive),73.8% (inactive),-0.73% (inactive),74.5,73.8,-2.08% (inactive),3.65% (inactive)
Nc1nc(NC(=O)c2cccs2)nn1-c1ccccc1,101% (inactive),94% (inactive),7.31% (inactive),86.7,94,-6.45% (inactive),-4.29% (inactive)
CCN(CC)C(=O)CSc1nnc(-c2cc(OC)cc(OC)c2)o1,84.1% (inactive),93.9% (inactive),2.03% (inactive),91.9,93.9,-5.87% (inactive),2.7% (inactive)
CC1CCN(C(=O)c2cc(-c3ccc(Cl)c(Cl)c3)on2)CC1,77.1% (inactive),90.7% (inactive),10.5% (inactive),80.2,90.7,-2.11% (inactive),0.95% (inactive)
CC(C)(C)C1CCc2c(sc3c2C(=O)NC(c2ccco2)N3)C1 (stereo not given),72.5% (inactive),88.5% (inactive),-10.4% (inactive),98.9,88.5,1.97% (inactive),-0.16% (inactive)
O=C(O)c1ccccc1S,84.4% (inactive),74.7% (inactive),6.9% (inactive),67.8,74.7,-2.34% (inactive),3.5% (inactive)
